# The list is not random: actives were taken first. Their share in the collection is about 4.3%.
# AHR activator = activators of human aryl hydrocarbon receptor; AHR-responsive luciferase reporter cells, luminescence; activation, % at 5 µM; 320,000 tested, 2.5% active; AID 2796; in the data active = activation above about 47%
# Target sequence (P35869 whole entry, looked up): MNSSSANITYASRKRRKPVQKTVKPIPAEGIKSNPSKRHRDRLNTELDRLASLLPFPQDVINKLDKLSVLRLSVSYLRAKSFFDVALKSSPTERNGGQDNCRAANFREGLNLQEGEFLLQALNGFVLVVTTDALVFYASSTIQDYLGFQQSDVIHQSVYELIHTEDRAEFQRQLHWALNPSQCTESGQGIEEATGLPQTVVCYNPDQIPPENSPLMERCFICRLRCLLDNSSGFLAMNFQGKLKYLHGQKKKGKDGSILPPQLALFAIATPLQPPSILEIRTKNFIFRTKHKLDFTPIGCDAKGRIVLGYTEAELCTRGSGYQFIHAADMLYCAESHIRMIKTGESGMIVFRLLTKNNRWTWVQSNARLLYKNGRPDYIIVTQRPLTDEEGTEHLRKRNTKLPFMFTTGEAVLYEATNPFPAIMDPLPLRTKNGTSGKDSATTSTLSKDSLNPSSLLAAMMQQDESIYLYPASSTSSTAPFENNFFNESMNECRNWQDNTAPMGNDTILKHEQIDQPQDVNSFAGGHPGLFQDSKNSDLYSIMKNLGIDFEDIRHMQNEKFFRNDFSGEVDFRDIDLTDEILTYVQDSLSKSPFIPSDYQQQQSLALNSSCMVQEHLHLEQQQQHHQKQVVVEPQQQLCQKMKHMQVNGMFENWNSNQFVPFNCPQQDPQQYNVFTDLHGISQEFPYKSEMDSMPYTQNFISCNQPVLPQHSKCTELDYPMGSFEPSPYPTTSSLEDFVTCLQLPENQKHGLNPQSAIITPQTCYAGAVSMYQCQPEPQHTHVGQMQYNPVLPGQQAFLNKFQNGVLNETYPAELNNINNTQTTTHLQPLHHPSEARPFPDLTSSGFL
# SMARCA2 activ = activators of SMARCA2 function; MG213 cells, MMTV-luciferase reporter, dexamethasone, overnight; 370,000 tested, 1% active; activation, % at 9.1 µM; in the data active = activation above about 7.8%
# Lipid droplet = hepatic lipid droplet formation modulation; AML12 mouse hepatocytes, oleate lipid droplets, BODIPY imaging; inhibition, % at 6.5 µM; 240,000 tested, 0.4% active; AID 1656;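 active = lipid droplet intensity inhibited by at least 50%, with more than 500 cells counted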
#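 material = mouse AML12 hepatocyte cell line, fixed after treatment | also added = 100 µM oleic acid challenge | doses = compound at 6.5 µM only | schedule = overnight exposure | technique = Image-based BODIPY and DAPI two-channel analysis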
# SR-BI DiI inh = mouse SR-BI HDL lipid transfer inhibition. 320,000 tested, 0.96% active. Q61009. inhibition, % at 12.5 µM. ldlA[mSR-BI] CHO cells, DiI-HDL uptake fluorescence, 3 h;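 active = mean replicate inhibition of at least 70% and a set share of replicates each scoring 70 or more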
# SR-BI DiI-HDL act = activators of SR-BI mediated HDL lipid uptake | 320,000 tested, 0.096% active | CHO ldlA[mSR-BI] cells, DiI-HDL uptake fluorescence, 3 h; 100 = double the neutral-control signal | activation, % at 12.5 µM;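 active = mean replicate activation of at least 60% and every replicate at or above 60%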
#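 System: CHO ldlA[mSR-BI] cells / Medium: HEPES-buffered (25 mM, pH 7.4) F12 plus 0.5% BSA / Probe or stimulus: labelled HDL, 10 µg/mL / Doses: single compound concentration, delivered by pin transfer / Schedule: 3 h, 37 °C / Measured by: DiI fluorescence, bottom read / Measure: cell-associated DiI fluorescence as measure of HDL uptake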
# Yeast superoxide = yeast age-related superoxide inhibition as caloric restriction mimetic | S. cerevisiae aged cells, superoxide DHE fluorescence; hits give low values | superoxide response (% of plate mean), % at 10 µM | 330,000 tested, 0.18% active;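 active = superoxide response under a set limit, about three screen SD below normal, cut at about 65% in these data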;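 also: yeast aged for seven days with compound at 30 °C before DHE staining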
# Hits are given with their value; n = inactive; u = inconclusive; x = no result given.
SMILES,AHR activator,SMARCA2 activ,Lipid droplet,SR-BI DiI inh,SR-BI DiI-HDL act,Yeast superoxide
CCOCCn1c(=NC(=O)/C=C/c2ccccc2Cl)sc2cc(NC(C)=O)ccc21,n,n,n,71,n,n
N/C(=N\OC(=O)c1ccccc1Cl)c1ccccc1,54,n,x,n,n,n
Cc1ccccc1Cn1cc(COC(=O)N(C)Cc2ccccc2)nn1,x,n,x,x,x,x
COc1cc(NS(=O)(=O)c2ccc(NC(=O)/C=C/c3cccc([N+](=O)[O-])c3)cc2)ncn1,104,n,n,n,n,n
O=C1Nc2cc(C(F)(F)F)ccc2N2CCCCC12 (configuration not stated),73.8,n,x,x,x,n
O=C(Nc1cccc(S(=O)(=O)N2CCCCCC2)c1)c1ccc2ccccc2n1,n,n,n,n,n,n
CCCCNc1nnc(SCC(=O)c2c[nH]c3ccccc23)s1,57.4,n,n,n,n,n
O=C(N/N=C/c1cc([N+](=O)[O-])ccc1O)C12CC3CC(CC(C3)C1)C2,n,n,n,136,n,n
CC(=O)c1ccc(-c2ccccc2C2=CC(=O)CC(C)(C)C2=O)cc1,x,n,x,x,x,x
CCc1nc(SCC(=O)c2cccs2)c2oc3ccccc3c2n1,57,n,x,n,n,n
COC(=O)C1=C(C)N(Cc2ccc(C(F)(F)F)cc2)C(=NCc2ccccc2C(F)(F)F)NC1c1ccc(Cl)cc1 (configuration not stated),x,n,x,x,x,x
CCCN1C(=O)c2ccc(C(=O)Nc3cc(C)ccc3O)cc2C1=O,n,n,n,n,n,n
O=C1c2ccccc2C(=O)N1CCCCCCc1ccccc1,n,n,x,n,n,n
C[C@H]1COc2cc(Br)ccc2S(=O)(=O)N1Cc1cn(Cc2ccco2)nn1,x,n,x,x,x,x
CC(C)(C)c1ccc(C(=O)N/C(N)=N/c2nc3ccccc3o2)cc1,n,x,n,n,n,n
N#C/C(=N\Nc1ccc(Cl)cc1)C(N)=S,59.0,n,n,n,n,n
CN(C)C(=O)CCc1ccc2c3c([nH]c2c1)[C@]1(C)[C@@H](C(=O)N2CCOCC2)C[C@H](CC(=O)NCc2ccco2)C(=O)N1CC3,x,n,x,n,n,n
COc1ccc(Oc2ccccc2/C=C/C(=O)O)cc1,n,n,n,n,536,n
COc1ccc(-c2cc(-c3cccs3)nc3sc(C#N)c(N)c23)cc1,n,n,n,u,n,n
Cc1cc(/C=N/NC(=O)c2cccc([N+](=O)[O-])c2)c(C)n1-c1ccccc1,n,n,n,80,n,n
O=C(O)COc1ccc(/C=N/n2cnc3scc(-c4cccs4)c3c2=O)cc1,n,n,n,n,n,n
COc1ccc(S[C@]2(C(=O)N3CCOCC3)CC(=O)N(c3ccsc3)[C@@H]2c2ccc(OC)cc2)cc1,x,n,x,x,x,x
COc1cc(NS(=O)(=O)c2ccc(NC(=S)NC(=O)c3sc4ccccc4c3Cl)cc2)ncn1,n,11,n,n,n,n
Cc1cccnc1Nc1nc(-c2ccccn2)cs1,n,n,n,n,n,n
CCC(Sc1nc2n[nH]c(C)c2c(=N)n1-c1cccc(Cl)c1)C(=O)NCCOC (configuration not stated),63.2,n,x,n,n,n
SMILES,AHR activator,SMARCA2 activ,Lipid droplet,SR-BI DiI inh,SR-BI DiI-HDL act,Yeast superoxide
Cc1cc(NC(=O)c2cc(-c3ccc(C)c(C)c3)nc3ccccc23)no1,58.2,n,n,n,n,n
O=C(NC1CCCCN(Cc2cccc(Cl)c2)C1=O)c1cccc2nsnc12 (configuration not stated),x,n,x,x,x,x
C#CCSc1nnc(-c2c[nH]c3ccccc23)n1C,48.8,n,n,n,n,n
Cc1ccccc1C(=O)Nc1cccc(C(=O)N/N=C/c2cc(Cl)cc([N+](=O)[O-])c2O)c1,n,n,n,102,n,n
CCOC(=O)c1cnc2c(OC)cccc2c1Nc1ccc2c(c1)OCCO2,n,n,n,n,n,57.4
Nn1c(SCC(=O)Nc2cccc3ccccc23)nnc1-c1n[nH]c2c1CCC2,x,n,x,x,x,x
Oc1ccc(-c2nc(-c3ccc(O)c(O)c3)cs2)cc1,n,n,x,n,n,n
CCOc1ccc(OCC)c(NC(=O)CSCC(=O)O)c1,n,n,x,n,n,n
O=C(Cc1cccs1)NC1CCCCN(Cc2ccc(Cl)cc2)C1=O (configuration not stated),x,n,x,x,x,x
COc1ccc(C(=O)Nc2ccc(NC(=O)c3cccc(F)c3)cn2)cc1,n,n,n,76,n,n
COc1ccc(N(CC(O)Cn2c3ccccc3c3ccccc32)S(=O)(=O)c2ccccc2)cc1 (configuration not stated),54.7,n,x,n,n,n
Cc1ccc(NS(=O)(=O)c2ccc3c(c2)n(C)c(=O)n3C)cc1,n,x,n,n,135,n
CCOC(=O)c1c(NC(=O)Cn2nnc3ccccc32)sc2c1CCC(C)C2 (configuration not stated),62.7,n,x,n,n,n
O=C(COc1cccc2c1CCNC2=O)Nc1cccc(F)c1,49.1,n,x,n,n,n
COc1ccc(C(=O)NCCNC(=O)c2ccc(C)nc2)cc1,n,n,n,n,n,n
Cc1cccc(OC[C@@H](O)CN2CCC(C(O)(c3ccccc3)c3ccccc3)CC2)c1,x,n,x,x,x,x
Cc1ccc(-n2c(-c3cc(C)n(C)n3)n[nH]c2=S)cc1,n,n,x,n,n,n
COc1cc(/C=C2/SC(=S)N(Cc3ccccc3)C2=O)ccc1O,n,n,n,n,n,n
C=CCN1[C@H](C)[C@H](c2ccccc2)Oc2cc(Br)ccc2S1(=O)=O,x,n,x,x,x,x
Cc1ccc([N+](=O)[O-])cc1N=Nc1c(-c2ccc([N+](=O)[O-])cc2)[nH]n(C(N)=S)c1=O,x,x,n,80,n,x
O=C(Cc1nnc(NC(=O)c2ccccc2)s1)N/N=C/c1ccc(O)cc1,n,n,n,x,x,n
Cc1ccc(NC(=O)CCc2c(C)nn(-c3ccc(N4CCCCC4)nn3)c2C)cc1F,n,n,n,n,n,n
O=C(/C=C/c1ccco1)Nc1cccc(S(=O)(=O)N2CCOCC2)c1,50,n,n,n,n,n
COc1cc(NC(=O)COc2ccc(-n3ccnc3)cc2)cc(OC)c1,n,n,n,n,n,n
O=C(N/N=C/c1ccc[nH]1)c1ccc([N+](=O)[O-])cc1,n,7.9,n,n,n,n
SMILES,AHR activator,SMARCA2 activ,Lipid droplet,SR-BI DiI inh,SR-BI DiI-HDL act,Yeast superoxide
CC(=O)c1c(C)[nH]c(C(=O)CSc2nc3ccc(C)cc3[nH]2)c1C,70,n,n,n,n,n
O=C(Nc1nccs1)c1ccccc1Br,n,n,n,x,x,n
COc1ccc(C(=O)COC(=O)c2cc([N+](=O)[O-])ccc2N2CCOCC2)c(OC)c1,n,n,x,u,n,n
Cc1ccccc1CNC(=O)C1C2C=CC3(CN(Cc4ccccc4)C(=O)C13)O2 (configuration not stated),x,n,x,x,x,x
O=C(CNc1ccccc1)N/N=C/c1ccc2c(c1)OCO2,52.7,n,n,n,n,n
COc1ccc(OC)c(CN2CCC(CNC(=O)Nc3cccc(Cl)c3)CC2)c1,n,n,n,x,x,n
O=C(Cn1cnc2ccccc2c1=O)c1ccccc1,48,n,n,n,n,n
Cc1sc(NC(=O)/C=C/c2ccc(C(C)C)cc2)c(C#N)c1C,n,n,x,78.0,n,n
COc1ccc(N2C(=O)c3n[nH]c(C(C)C)c3C2c2ccc(C)cc2)cc1 (configuration not stated),x,n,x,x,x,x
COc1cc(/C=N\NC(=O)c2cccc(Cl)c2)ccc1Oc1ccc([N+](=O)[O-])cn1,n,n,n,n,n,n
